Consider two molecules from ChEMBL document CHEMBL4477207, “Discovery of Novel 3-Quinoline Carboxamides as Potent, Selective, and Orally Bioavailable Inhibitors of Ataxia Telangiectasia Mutated (ATM) Kinase” (J Med Chem, 2016).

SMILES strings stand for the structures. ≈ marks a conversion by molar mass, not a printed value.
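Throughout, for logD: determined by the shake flask method.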

T1 sequence (Q13315 whole entry): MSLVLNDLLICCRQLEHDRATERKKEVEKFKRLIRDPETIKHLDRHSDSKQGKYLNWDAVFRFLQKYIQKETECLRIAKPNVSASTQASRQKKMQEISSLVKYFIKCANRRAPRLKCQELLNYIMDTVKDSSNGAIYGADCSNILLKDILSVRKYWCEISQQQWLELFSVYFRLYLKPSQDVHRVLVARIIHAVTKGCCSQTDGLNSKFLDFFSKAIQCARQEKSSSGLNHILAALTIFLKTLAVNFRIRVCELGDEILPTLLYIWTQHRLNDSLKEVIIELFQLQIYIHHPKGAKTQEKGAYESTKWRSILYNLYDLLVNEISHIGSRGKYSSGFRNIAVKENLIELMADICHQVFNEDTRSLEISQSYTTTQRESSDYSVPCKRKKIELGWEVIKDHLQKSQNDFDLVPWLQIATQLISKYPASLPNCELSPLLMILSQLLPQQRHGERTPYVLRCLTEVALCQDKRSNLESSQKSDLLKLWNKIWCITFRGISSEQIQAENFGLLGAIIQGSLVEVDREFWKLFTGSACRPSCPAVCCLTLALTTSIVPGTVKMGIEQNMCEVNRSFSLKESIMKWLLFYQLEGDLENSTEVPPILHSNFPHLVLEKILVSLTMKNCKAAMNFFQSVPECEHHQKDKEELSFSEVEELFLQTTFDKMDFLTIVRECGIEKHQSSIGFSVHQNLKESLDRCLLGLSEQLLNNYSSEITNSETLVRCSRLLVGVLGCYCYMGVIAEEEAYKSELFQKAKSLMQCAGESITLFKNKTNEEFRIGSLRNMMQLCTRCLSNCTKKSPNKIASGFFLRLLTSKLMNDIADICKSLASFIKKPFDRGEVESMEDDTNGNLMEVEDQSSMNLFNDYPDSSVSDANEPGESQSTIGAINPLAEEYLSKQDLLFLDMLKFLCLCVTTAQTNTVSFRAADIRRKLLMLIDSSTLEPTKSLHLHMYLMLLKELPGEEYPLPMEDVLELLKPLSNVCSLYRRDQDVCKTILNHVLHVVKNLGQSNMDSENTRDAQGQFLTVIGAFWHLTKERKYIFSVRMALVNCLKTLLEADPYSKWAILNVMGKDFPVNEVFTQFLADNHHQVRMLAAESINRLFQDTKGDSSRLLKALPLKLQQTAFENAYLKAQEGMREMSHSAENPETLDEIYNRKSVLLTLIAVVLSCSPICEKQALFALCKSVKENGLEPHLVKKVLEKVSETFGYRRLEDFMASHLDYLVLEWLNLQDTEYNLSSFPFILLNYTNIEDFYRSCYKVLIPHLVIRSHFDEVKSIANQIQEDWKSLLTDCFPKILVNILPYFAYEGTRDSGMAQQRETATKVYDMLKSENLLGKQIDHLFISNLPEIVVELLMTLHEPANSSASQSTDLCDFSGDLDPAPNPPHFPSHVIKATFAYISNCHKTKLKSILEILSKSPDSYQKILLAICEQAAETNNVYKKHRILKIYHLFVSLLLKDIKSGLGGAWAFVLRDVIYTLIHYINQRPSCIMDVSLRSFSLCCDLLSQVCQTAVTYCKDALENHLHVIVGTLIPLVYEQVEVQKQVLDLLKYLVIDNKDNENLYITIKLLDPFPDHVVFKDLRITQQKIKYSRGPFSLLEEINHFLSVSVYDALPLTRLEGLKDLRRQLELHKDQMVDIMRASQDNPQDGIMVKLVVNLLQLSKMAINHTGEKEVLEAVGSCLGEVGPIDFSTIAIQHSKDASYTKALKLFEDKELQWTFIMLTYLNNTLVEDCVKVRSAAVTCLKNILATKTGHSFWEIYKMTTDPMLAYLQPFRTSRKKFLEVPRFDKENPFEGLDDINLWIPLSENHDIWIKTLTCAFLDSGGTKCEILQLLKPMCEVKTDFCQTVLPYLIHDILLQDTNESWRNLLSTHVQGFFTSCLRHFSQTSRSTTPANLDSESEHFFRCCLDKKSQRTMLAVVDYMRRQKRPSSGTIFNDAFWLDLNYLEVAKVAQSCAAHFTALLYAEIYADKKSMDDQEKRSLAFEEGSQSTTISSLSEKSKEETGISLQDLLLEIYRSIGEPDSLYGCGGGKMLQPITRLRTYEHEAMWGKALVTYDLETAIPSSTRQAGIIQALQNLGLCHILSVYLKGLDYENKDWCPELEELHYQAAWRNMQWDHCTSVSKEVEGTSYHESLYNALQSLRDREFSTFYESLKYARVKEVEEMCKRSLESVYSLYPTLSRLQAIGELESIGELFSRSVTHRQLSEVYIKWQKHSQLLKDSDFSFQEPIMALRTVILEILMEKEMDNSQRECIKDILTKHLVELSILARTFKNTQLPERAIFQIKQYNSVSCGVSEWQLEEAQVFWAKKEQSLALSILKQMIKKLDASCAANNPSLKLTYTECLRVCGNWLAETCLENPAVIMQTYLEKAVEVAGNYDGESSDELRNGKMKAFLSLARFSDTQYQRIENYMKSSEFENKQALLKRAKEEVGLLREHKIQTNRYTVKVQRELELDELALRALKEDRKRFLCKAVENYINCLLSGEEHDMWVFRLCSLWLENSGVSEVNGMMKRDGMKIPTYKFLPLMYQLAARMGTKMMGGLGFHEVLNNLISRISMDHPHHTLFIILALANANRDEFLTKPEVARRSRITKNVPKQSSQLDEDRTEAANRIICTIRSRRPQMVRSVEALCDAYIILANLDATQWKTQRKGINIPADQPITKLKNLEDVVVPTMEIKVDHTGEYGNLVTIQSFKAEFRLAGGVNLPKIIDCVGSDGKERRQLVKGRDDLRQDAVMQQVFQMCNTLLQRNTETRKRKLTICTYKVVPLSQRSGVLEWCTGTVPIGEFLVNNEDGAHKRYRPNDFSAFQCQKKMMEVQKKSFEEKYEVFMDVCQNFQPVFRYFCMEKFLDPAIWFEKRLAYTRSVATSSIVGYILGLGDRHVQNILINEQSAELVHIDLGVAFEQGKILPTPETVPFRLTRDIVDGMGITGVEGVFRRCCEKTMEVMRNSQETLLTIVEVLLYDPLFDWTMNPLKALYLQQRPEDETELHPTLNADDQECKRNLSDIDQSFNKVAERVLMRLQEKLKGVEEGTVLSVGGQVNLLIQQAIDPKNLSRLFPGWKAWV

The first series concerns the target T1, Serine-protein kinase ATM (Homo sapiens, UniProt Q13315). Briefly: Inhibition of ATM (unknown origin) using p53 as substrate incubated for 30 mins followed by substrate addition measured after 2 hrs in presence of ATP by HTRF method.
Conditions: not given
On to `C[C@@H](Nc1c(C(N)=O)cnc2ccc(-c3cccnc3)cc12)c1ccc(Cl)cc1`, for which the IC50 is 2 nM.

Take `CCC(CC)CNc1c(C(N)=O)cnc2ccc(C#N)cc12`: the IC50 worked out at 8 nM.

The target in the next series is T1, Serine-protein kinase ATM. The series is described as follows: Inhibition of ATM phosphorylation at Ser-1981 residue in human HT-29 cells incubated for 1 hr followed by X-ray irradiation by Hoechst staining based fluorescence plate reader analysis.
Conditions: not given
The series is classed as cell-based.
In turn, `C[C@@H](Nc1c(C(N)=O)cnc2ccc(-c3cccnc3)cc12)c1ccc(Cl)cc1` displayed an IC50 of 109 nM.

For the molecule `CCC(CC)CNc1c(C(N)=O)cnc2ccc(C#N)cc12`, the IC50 came out at 820 nM.

A further series addresses Serine/threonine-protein kinase ATR (Homo sapiens, UniProt Q13535). Briefly: Inhibition of ATR in human HT-29 cells assessed as reduction in Chk1 phosphorylation at Ser-345 residue after 60 mins in presence of 4-nitroquinoline-1-oxide by Hoechst 33258 staining based plate reader analysis.
Conditions: not given
The class given is cell-based.
For the molecule `C[C@@H](Nc1c(C(N)=O)cnc2ccc(-c3cccnc3)cc12)c1ccc(Cl)cc1`, the IC50 was 1900 nM.

With `CCC(CC)CNc1c(C(N)=O)cnc2ccc(C#N)cc12`, the IC50 came out at 4400 nM.

System in a further series: not listed separately
Briefly: Thermodynamic solubility of the compound in 0.1M aqueous phosphate buffer at pH 7.4 after 24 hrs by LC-UV analysis. The series is classed as physicochemical. As to conditions: read-out: Therm_solubility. Put shortly:
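Solid samples equilibrated in 0.1 M aqueous phosphate buffer, pH 7.4, for 24 h at 25 °C.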
As to `CCC(CC)CNc1c(C(N)=O)cnc2ccc(C#N)cc12`, the solubility thermodynamic at 24 h was found to be 19 µM (≈ 5.63 µg/mL).

In the next series the target is Serine/threonine-protein kinase mTOR (Homo sapiens, UniProt P42345). Briefly: Inhibition of C-terminal FLAG-tagged recombinant mTOR (1362 to 2549 residues) (unknown origin) using Biotin-Ahx-Lys-Lys-Ala-Asn-Gln-Val-Phe-Leu-Gly-Phe-Thr-Tyr-Val-Ala-Pro-Ser-Val-Leu-Glu-Ser-Val-Lys-Glu-NH2 as substrate after 90 mins by AlphaScreen assay.
Conditions: not given
In the case of `C[C@@H](Nc1c(C(N)=O)cnc2ccc(-c3cccnc3)cc12)c1ccc(Cl)cc1`, the IC50 stood at 181 nM.

Take `CCC(CC)CNc1c(C(N)=O)cnc2ccc(C#N)cc12`: the IC50 stood at 3450 nM.

Another series has as its target DNA-dependent protein kinase catalytic subunit (Homo sapiens, UniProt P78527). The series is described as follows: Inhibition of DNAPK (unknown origin) using p53-based peptide substrate preincubated for 5 min prior to ATP addition.
Conditions: not given
Regarding `C[C@@H](Nc1c(C(N)=O)cnc2ccc(-c3cccnc3)cc12)c1ccc(Cl)cc1`, the half-maximal inhibitory concentration (IC50) is 5 nM.

`CCC(CC)CNc1c(C(N)=O)cnc2ccc(C#N)cc12` registered an IC50 of 98 nM.

The target in the next series is Phosphatidylinositol 4,5-bisphosphate 3-kinase catalytic subunit alpha isoform (Homo sapiens, UniProt P42336). The series is described as follows: Inhibition of human recombinant PI3Kalpha using PIP2/ATP as substrate incubated for 20 mins followed by substrate addition by Kinase Glo reagent based luminescence assay.
Conditions: not given
For the molecule `C[C@@H](Nc1c(C(N)=O)cnc2ccc(-c3cccnc3)cc12)c1ccc(Cl)cc1`, the IC50 was 8 nM.

Take `CCC(CC)CNc1c(C(N)=O)cnc2ccc(C#N)cc12`: the IC50 turned out to be 247 nM.

The target of a further series is Phosphatidylinositol 4,5-bisphosphate 3-kinase catalytic subunit beta isoform (Homo sapiens, UniProt P42338). Briefly: Inhibition of human recombinant PI3Kbeta using PIP2/ATP as substrate incubated for 20 mins followed by substrate addition by Kinase Glo reagent based luminescence assay.
Chain of Phosphatidylinositol 4,5-bisphosphate 3-kinase catalytic subunit beta isoform (P42338 whole entry, canonical isoform): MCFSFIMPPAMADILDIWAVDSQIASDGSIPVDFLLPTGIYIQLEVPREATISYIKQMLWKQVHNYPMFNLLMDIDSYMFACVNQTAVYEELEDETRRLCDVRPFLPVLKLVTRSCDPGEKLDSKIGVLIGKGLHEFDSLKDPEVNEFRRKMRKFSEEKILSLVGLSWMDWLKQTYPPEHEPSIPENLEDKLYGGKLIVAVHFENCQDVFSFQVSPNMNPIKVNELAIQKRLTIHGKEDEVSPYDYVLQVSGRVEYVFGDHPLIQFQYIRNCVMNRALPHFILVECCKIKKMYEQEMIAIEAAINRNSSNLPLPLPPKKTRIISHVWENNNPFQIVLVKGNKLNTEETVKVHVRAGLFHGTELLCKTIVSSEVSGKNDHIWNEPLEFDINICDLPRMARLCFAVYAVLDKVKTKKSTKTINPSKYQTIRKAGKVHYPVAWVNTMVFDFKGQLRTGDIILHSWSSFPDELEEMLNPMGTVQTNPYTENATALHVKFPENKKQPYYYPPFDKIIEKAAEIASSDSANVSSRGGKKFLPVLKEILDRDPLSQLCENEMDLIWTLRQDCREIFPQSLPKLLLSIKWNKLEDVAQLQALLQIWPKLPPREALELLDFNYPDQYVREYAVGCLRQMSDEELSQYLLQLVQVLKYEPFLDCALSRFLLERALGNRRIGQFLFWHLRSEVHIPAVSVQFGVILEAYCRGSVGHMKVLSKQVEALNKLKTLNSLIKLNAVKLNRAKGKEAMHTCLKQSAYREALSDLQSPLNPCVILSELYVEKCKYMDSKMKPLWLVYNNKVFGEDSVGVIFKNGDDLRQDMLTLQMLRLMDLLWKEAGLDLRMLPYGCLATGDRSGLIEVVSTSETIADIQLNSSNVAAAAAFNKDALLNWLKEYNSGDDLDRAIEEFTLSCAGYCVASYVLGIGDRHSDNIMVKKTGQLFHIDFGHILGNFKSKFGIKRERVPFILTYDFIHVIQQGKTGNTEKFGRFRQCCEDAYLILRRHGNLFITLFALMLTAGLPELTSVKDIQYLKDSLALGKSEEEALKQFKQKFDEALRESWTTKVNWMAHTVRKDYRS
Conditions: not given
Regarding `C[C@@H](Nc1c(C(N)=O)cnc2ccc(-c3cccnc3)cc12)c1ccc(Cl)cc1`, the IC50 amounted to 21 nM.

For `CCC(CC)CNc1c(C(N)=O)cnc2ccc(C#N)cc12`, the IC50 was 5740 nM.

The next series concerns the target Phosphatidylinositol 4,5-bisphosphate 3-kinase catalytic subunit gamma isoform (Homo sapiens, UniProt P48736). Briefly: Inhibition of human recombinant PI3Kgamma using PIP2/ATP as substrate incubated for 20 mins followed by substrate addition by Kinase Glo reagent based luminescence assay.
Conditions: not given
For `C[C@@H](Nc1c(C(N)=O)cnc2ccc(-c3cccnc3)cc12)c1ccc(Cl)cc1`, the IC50 was found to be 45 nM.

As to `CCC(CC)CNc1c(C(N)=O)cnc2ccc(C#N)cc12`, the IC50 was over 1000 nM.

The species named for the next series is Homo sapiens. The series is described as follows: Selectivity ratio of IC50 for DNAPK (unknown origin) to IC50 for ATM (unknown origin).
Conditions: not given
In outline: (§1)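 Enzymatic selectivity calculated as the off-target enzyme IC50 over the ATM enzyme IC50. IC50s in µM, taken as means of at least 3 (ATM) or 2 (other enzymes) independent measurements.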
`CCC(CC)CNc1c(C(N)=O)cnc2ccc(C#N)cc12`: the Ratio IC50 is over 10.

The species entered for another series is Homo sapiens. The series is described as follows: Selectivity ratio of IC50 for human recombinant PI3Kalpha to IC50 for ATM (unknown origin).
Conditions: not given
Put shortly: as §1
As to `CCC(CC)CNc1c(C(N)=O)cnc2ccc(C#N)cc12`, the Ratio IC50 is over 10.

The species entered for a further series is Homo sapiens. The series is described as follows: Selectivity ratio of IC50 for C-terminal FLAG-tagged recombinant mTOR (1362 to 2549 residues) (unknown origin) to IC50 for ATM (unknown origin).
Conditions: not given
In outline: as §1
Regarding `CCC(CC)CNc1c(C(N)=O)cnc2ccc(C#N)cc12`, the Ratio IC50 is over 400.

The species named for another series is Homo sapiens. The series is described as follows: Selectivity ratio of IC50 for human recombinant PI3Kbeta to IC50 for ATM (unknown origin).
Conditions: not given
In outline:
as §1
For `CCC(CC)CNc1c(C(N)=O)cnc2ccc(C#N)cc12`, the Ratio IC50 is over 400.

Another series is filed under the species Homo sapiens. The series is described as follows: Selectivity ratio of IC50 for ATR in human HT-29 cells to IC50 for ATM in human HT-29 cells. The class given is cell-based.
Conditions: not given
`C[C@@H](Nc1c(C(N)=O)cnc2ccc(-c3cccnc3)cc12)c1ccc(Cl)cc1`: the Ratio IC50 was over 10.

As to `CCC(CC)CNc1c(C(N)=O)cnc2ccc(C#N)cc12`, the Ratio IC50 was under 10.

For the next series, the target named is Glycogen synthase kinase-3 beta (Homo sapiens, UniProt P49841). The series is described as follows: Inhibition of GSK3beta (unknown origin).
Chain of Glycogen synthase kinase-3 beta (P49841 whole entry): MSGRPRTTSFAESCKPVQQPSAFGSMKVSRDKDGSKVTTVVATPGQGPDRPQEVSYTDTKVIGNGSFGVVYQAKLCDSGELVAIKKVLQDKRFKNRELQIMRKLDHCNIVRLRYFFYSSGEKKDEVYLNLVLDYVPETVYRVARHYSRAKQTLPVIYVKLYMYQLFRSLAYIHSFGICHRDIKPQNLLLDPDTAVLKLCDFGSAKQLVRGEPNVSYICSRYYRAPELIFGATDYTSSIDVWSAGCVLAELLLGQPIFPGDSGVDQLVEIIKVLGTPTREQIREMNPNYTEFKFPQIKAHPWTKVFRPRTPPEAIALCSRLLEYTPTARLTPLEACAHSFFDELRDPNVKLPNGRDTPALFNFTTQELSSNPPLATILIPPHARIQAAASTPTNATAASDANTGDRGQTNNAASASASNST
Conditions: not given
For the molecule `CCC(CC)CNc1c(C(N)=O)cnc2ccc(C#N)cc12`, it took 550 nM to reach half-maximal inhibition (IC50).

The target in the next series is Vascular endothelial growth factor receptor 2 (Homo sapiens, UniProt P35968). The series is described as follows: Inhibition of KDR (unknown origin).
Conditions: not given
For the molecule `CCC(CC)CNc1c(C(N)=O)cnc2ccc(C#N)cc12`, half-maximal inhibition (IC50) was put at 8100 nM.

A further series addresses Voltage-gated inwardly rectifying potassium channel KCNH2 (Homo sapiens, UniProt Q12809).
Test: not given
Conditions: not given
In turn, `CCC(CC)CNc1c(C(N)=O)cnc2ccc(C#N)cc12` came in with an IC50 of 2300 nM.

System in another series: not listed separately
The series is described as follows: in vitro. As to conditions: human, hepatocytes.
On to `C[C@@H](Nc1c(C(N)=O)cnc2ccc(-c3cccnc3)cc12)c1ccc(Cl)cc1`, for which the hepatocyte CLint at 1.5 h is 11 µL/min/1e6 cells.

In the case of `CCC(CC)CNc1c(C(N)=O)cnc2ccc(C#N)cc12`, the hepatocyte CLint at 1.5 h is 12 µL/min/1e6 cells.

System in the next series: not listed separately
The series is described as follows: in vitro. As to conditions: rat, hepatocytes.
`C[C@@H](Nc1c(C(N)=O)cnc2ccc(-c3cccnc3)cc12)c1ccc(Cl)cc1` gave a hepatocyte CLint at 1.5 h of 70 µL/min/1e6 cells.

For `CCC(CC)CNc1c(C(N)=O)cnc2ccc(C#N)cc12`, the hepatocyte CLint at 1.5 h worked out at 74 µL/min/1e6 cells.

System in a further series: not listed separately
The series is described as follows: physchem. The conditions noted are these: octanol/buffer, pH 7.4.
In turn, `C[C@@H](Nc1c(C(N)=O)cnc2ccc(-c3cccnc3)cc12)c1ccc(Cl)cc1` had a logD of over 4.3.
